The species named for test [1] is Oryctolagus cuniculus. The test is described as follows: Mydriatic effect in rabbit assessed as change in pupil diameter under constant light at 0.02 M after 10 mins. The format is functional. The gist of the method:
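Rabbits (2.5–3.0 kg, either sex), randomised into groups of five. 0.05 ml agent dropped into left eye, right eye as control reference. Left pupil diameter (mm) read under constant light before and 10 min after dosing. Significance by Student's t-test, P < 0.05.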

Test [2] in a line: Displacement of [3H]NMS from mAChR in SD rat submandibulary gland by rapid filtration technique. The method, boiled down: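 Membranes from male SD rat (220–240 g) submandibulary glands, homogenised in ice-cold 0.32 M sucrose/50 mM Tris pH 7.4, spun at 1000g then 20,000g, at 4 °C. Membranes (0.1 mg protein) incubated at 37 °C with [3H]NMS and increasing compound concentrations in Tris buffer. Filtered through glass fibre, washed three times. Run in duplicate. IC50 by curve fit, Ki by Cheng–Prusoff.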

For test [3], the species on record is Cavia porcellus. Description: (§1) Antagonist activity at guinea pig mAChR assessed as inhibition of carbachol-induced iris muscle contraction. The format is functional, tissue-based. The gist of the method: (§2)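 pA2 values derived by Arunlakshana–Schild analysis of contraction responses; data as means SEM.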
For test [4], the species on record is Oryctolagus cuniculus. The test is described as follows: Myotic effect in rabbit assessed as change in pupil diameter under constant light at 0.02 M after 10 mins. The format is functional. The gist of the method:
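Twenty healthy rabbits (2.5–3.0 kg, either sex) were randomised into four groups of five. Left pupil diameter (mm) was read under constant light before and 10 min after 0.05 ml agent was dropped in; the right eye served as control reference. Significance by Student's t-test, P < 0.05.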

Test [5] in a line: as §1. The format is functional, tissue-based, Cavia porcellus. The gist of the method: as §2
The nature of test [6]: Agonist activity at guinea pig mAChR assessed as stimulation of carbachol-induced iris muscle contraction relative to carbachol. The format is functional. The conditions noted are these: Cavia porcellus.
Test [7] is described as follows: (§3) Agonist activity at guinea pig mAChR assessed as stimulation of carbachol-induced iris muscle contraction. The format is functional, tissue-based, Cavia porcellus. The method, boiled down:
(§4)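 Iris contraction assay: EC50 (agonist concentration giving half-maximal response) and log concentration–response slopes obtained by nonlinear sigmoidal dose–response logistic curve fitting. Data given as means SEM; significance by Student's t-test, P < 0.05.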

The species entered for test [8] is Cavia porcellus. The test is described as §3. The format is functional, tissue-based. The gist of the method:
as §4

Calls of active or inactive are those of the source. No cut-off for these calls is given here.

As a reminder, the Ki is the equilibrium dissociation constant of an inhibitor or competing ligand from its target. Lower therefore signals a stronger hold on the target. Take `CC(=O)O[C@@H]1CC2C[C@H](OC(=O)c3ccc(Cl)cc3)CC1N2C` (some centres undefined): the Activity in test [1] was 3%. The inhibition constant Ki in test [2] worked out at 73 µM. The outcome in test [3] was inactive.

On to `CC(=O)O[C@H]1CC2C[C@@H](OC(=O)c3ccc(Cl)cc3)CC1N2C` (some centres undefined), for which the Activity in test [1] stood at 32.2%. The same compound returned an inhibitory constant (Ki) in test [2] of 9 µM.

Turning to `CC(=O)O[C@@H]1CC2C[C@H](OS(=O)(=O)c3ccccc3)CC1N2C` (some centres undefined), the Activity in test [4] is given as 4.7%.

In general, pA2 refers to a measure of antagonist potency on a negative log scale. Turning to `CC(=O)O[C@H]1CC2C[C@@H](OC(=O)c3ccc([N+](=O)[O-])cc3)CC1N2C` (some centres undefined), the Activity in test [1] is listed as 35.1%. Besides, the Ki in test [2] came out at 3.7 µM. Also, in test [5], the pA2 came to 6.11.

Turning to `CC(=O)O[C@@H]1CC2C[C@H](OC(=O)c3ccc([N+](=O)[O-])cc3)CC1N2C` (some centres undefined), the Activity in test [1] is given as 3.7%. The compound also had an inhibitory constant (Ki) in test [2] of 450 µM. For the same compound, the result in test [3] was inactive.

As a reminder, the Emax is the maximal effect, on the per cent scale that the assay sets. Usually pEC50 stands for the negative decadic logarithm of the EC50, by convention in mol/L. `CC(=O)O[C@H]1CC2C[C@@H](OS(=O)(=O)c3ccccc3)CC1N2C` (some centres undefined): in test [6], the maximal response (Emax) was 87.1%. Besides, the Ki in test [2] worked out at 0.04 µM. For the same compound, the pEC50 in test [7] is listed as 6.06. Further, the Activity result in test [8] is “Dose-dependent effect”; in test [4] it was 44%.

Turning to `C[N+](C)(C)CCOC(N)=O.[Cl-]` [CARBACHOL], the Emax in test [6] amounted to 100%. For the same compound, in test [7], the pEC50 came to 6.57.

(Values after ChEMBL document CHEMBL1139257, “The absolute configuration plays an important role in muscarinic activity of BGT-A and its analogs” (Bioorg Med Chem, 2008).)
